Results published in ChEMBL document CHEMBL1146087, “1,4-Benzodiazepines as inhibitors of respiratory syncytial virus” (J Med Chem, 2006).

Tests used:
[1] = test system: Respiratory syncytial virus; experiment: Antiviral activity against RSV RSS in Hep2 cells by whole cell XTT assay; type: functional, organism-based; settings: human respiratory syncytial virus, HEp-2
Summary of the method: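 Primary whole-cell assay with XTT read-out of infected cells. Parallel cultures without virus were run to measure compound cytotoxicity. IC50 values were derived.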

HEp-2 = experiment: Cytotoxicity against Hep2 cell at 50 uM; type: functional, cell-based; settings: Homo sapiens
Summary of the method: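 Run alongside the whole-cell antiviral XTT assay, without virus, to measure compound toxicity to the cells. The read-out is XTT.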

[2] = Oral bioavailability in Sprague-Dawley rat at 2 mg/kg, po; type: ADME, organism-based; settings: in vivo
[3] = Volume of distribution in Sprague-Dawley rat at 2 mg/kg, iv; type: ADME, organism-based; parameters: dose 2 mg/kg, route intravenous; settings: in vivo, read-out: Vdss
[4] = Cmax in Sprague-Dawley rat at 2 mg/kg, iv; type: ADME, organism-based; parameters: dose 2 mg/kg, route intravenous; settings: in vivo
[5] = Cmax in Sprague-Dawley rat at 2 mg/kg, po; type: ADME, organism-based; parameters: dose 2 mg/kg, route oral; settings: in vivo
[6] = Tmax in Sprague-Dawley rat at 2 mg/kg, iv; type: ADME, organism-based; parameters: dose 2 mg/kg, route intravenous; settings: in vivo
[7] = Tmax in Sprague-Dawley rat at 2 mg/kg, po; type: ADME, organism-based; parameters: dose 2 mg/kg, route oral; settings: in vivo
[8] = Half life in Sprague-Dawley rat at 2 mg/kg, iv; type: ADME, organism-based; parameters: dose 2 mg/kg, route intravenous; settings: in vivo
[9] = Clearance in Sprague-Dawley rat at 2 mg/kg, iv; type: ADME, organism-based; parameters: dose 2 mg/kg, route intravenous; settings: in vivo
[10] = Cmax in Sprague-Dawley rat at 20 mg/kg, po; type: ADME, organism-based; parameters: dose 20 mg/kg, route oral; settings: in vivo
[11] = Tmax in Sprague-Dawley rat at 20 mg/kg, po; type: ADME, organism-based; parameters: dose 20 mg/kg, route oral; settings: in vivo
[12] = Half life in Sprague-Dawley rat at 20 mg/kg, po; type: ADME, organism-based; parameters: dose 20 mg/kg, route oral; settings: in vivo
[13] = Apparent oral clearance in Sprague-Dawley rat at 20 mg/kg, po; type: ADME, organism-based; parameters: dose 20 mg/kg, route oral; settings: in vivo
Rattus norvegicus [14] = experiment: Volume of distribution in Sprague-Dawley rat at 20 mg/kg, po; type: ADME, organism-based; parameters: dose 20 mg/kg, route oral; settings: in vivo
Rattus norvegicus [15] = experiment: Volume of distribution in Sprague-Dawley rat at 2 mg/kg, po; type: ADME, organism-based; parameters: dose 2 mg/kg, route oral; settings: in vivo
[16] = test system: Respiratory syncytial virus; experiment: Antiviral activity against RSV RSS in Hep2 cells by ELISA; type: functional, organism-based; settings: human respiratory syncytial virus, HEp-2
[17] = test system: Respiratory syncytial virus; experiment: Antiviral activity against RSV Long in Hep2 cells by ELISA; type: functional, organism-based; settings: human respiratory syncytial virus, HEp-2
[18] = test system: Respiratory syncytial virus; experiment: Antiviral activity against RSV B in Hep2 cells by ELISA; type: functional, organism-based; settings: human respiratory syncytial virus, HEp-2
[19] = test system: Respiratory syncytial virus; experiment: Antiviral activity against RSV A2 in Hep2 cells by plaque assay; type: functional, organism-based; settings: human respiratory syncytial virus, A2, HEp-2
[20] = test system: Respiratory syncytial virus; experiment: Antiviral activity against RSV RSS in Hep2 cells by plaque assay; type: functional, organism-based; settings: human respiratory syncytial virus, HEp-2
[21] = test system: Respiratory syncytial virus; experiment: Antiviral activity against RSV Long in Hep2 cells by plaque assay; type: functional, organism-based; settings: human respiratory syncytial virus, HEp-2
[22] = test system: Respiratory syncytial virus; experiment: Antiviral activity against RSV B in Hep2 cells by plaque assay; type: functional, organism-based; settings: human respiratory syncytial virus, HEp-2
[23] = Half life in Sprague-Dawley rat at 2 mg/kg, po; type: ADME, organism-based; parameters: dose 2 mg/kg, route oral; settings: in vivo

CCCOc1ccccc1C(=O)NC1N=C(c2ccccc2)c2ccccc2NC1=O (stereo not given)
IC50 [1]: 40.2 µM
Activity (HEp-2): Not toxic

O=C(NC1N=C(c2ccccc2)c2ccccc2NC1=O)c1ccccc1OC(F)(F)F (stereo not given)
IC50 [1]: 14.4 µM
Activity (HEp-2): Not toxic

COc1ccc(C(=O)NC2N=C(c3ccccc3)c3ccccc3NC2=O)cc1 (stereo not given)
IC50 [1]: 3.6 µM
Activity (HEp-2): Not toxic

CCN(CC)C1N=C(c2ccccc2)c2ccccc2NC1=O (stereo not given)
IC50 [1]: > 50 µM
Activity (HEp-2): Not toxic

COc1cccc(C(=O)NC2N=C(c3ccccc3)c3ccccc3NC2=O)c1 (stereo not given)
IC50 [1]: 6.6 µM
Activity (HEp-2): Not toxic

COc1ccccc1C(=O)NC1N=C(c2ccc(C(F)(F)F)cc2)c2ccccc2NC1=O (stereo not given)
IC50 [1]: > 50 µM
Activity (HEp-2): Not toxic

CC(C)C(=O)NC1N=C(c2ccccc2)c2ccccc2NC1=O (stereo not given)
IC50 [1]: 9.5 µM
Activity (HEp-2): Not toxic

COc1ccccc1C(=O)NC1N=C(c2ccccc2)c2ccccc2NC1=O (stereo not given)
bioavailability [2]: 4%
Vd [3]: 2.4 L/kg
IC50 [1]: 2.3 µM
Activity (HEp-2): Not toxic
Cmax [4]: 798 ng/mL
Cmax [5]: 19.3 ng/mL
Tmax [6]: 4.8 min
Tmax [7]: 0.8 h
half-life [8]: 0.4 h
clearance [9]: 71.2 mL/min/kg

CC(C)(C)C(=O)NC1N=C(c2ccccc2)c2ccccc2NC1=O (stereo not given)
IC50 [1]: 16.7 µM
Activity (HEp-2): Not toxic

CN1CCN(C(=O)NC2N=C(c3ccccc3)c3ccccc3NC2=O)CC1 (stereo not given)
IC50 [1]: 9.3 µM
Activity (HEp-2): Not toxic

COc1ccc(C(=O)NC2N=C(c3ccccc3)c3ccccc3NC2=O)c(OC)c1 (stereo not given)
IC50 [1]: 2.1 µM
Activity (HEp-2): Not toxic

O=C(Nc1ccccc1F)OC1N=C(c2ccccc2)c2ccccc2NC1=O (stereo not given)
IC50 [1]: 16.1 µM
Activity (HEp-2): Not toxic

Cc1cc(C(=O)NC2N=C(c3ccccc3)c3ccccc3NC2=O)oc1C (stereo not given)
IC50 [1]: 2.8 µM
Activity (HEp-2): Not toxic

O=C(NC1N=C(c2cccc(Cl)c2)c2ccccc2NC1=O)c1ccco1 (stereo not given)
IC50 [1]: 6.9 µM
Activity (HEp-2): Not toxic

O=C(NC1N=C(c2ccccc2)c2ccccc2NC1=O)c1cccc(OC(F)(F)F)c1 (stereo not given)
IC50 [1]: 14.6 µM
Activity (HEp-2): Not toxic

O=C1Nc2ccccc2C(c2ccccc2)=NC1N1CCOCC1 (stereo not given)
IC50 [1]: > 50 µM
Activity (HEp-2): Not toxic

O=C(NC1N=C(c2ccccc2)c2ccccc2NC1=O)C1CCCCC1 (stereo not given)
Activity (HEp-2): Not toxic

COc1cc(Cl)ccc1C(=O)NC1N=C(c2ccccc2)c2ccccc2NC1=O (stereo not given)
Cmax [10]: 273 ng/mL
Tmax [11]: 1 h
half-life [12]: 2.7 h
CL/F [13]: 288 mL/min/kg
Vdss (Rattus norvegicus [14]): 98.3 L/kg
IC50 [1]: 5.9 µM
Activity (HEp-2): Not toxic

COc1ccccc1CNC1N=C(c2ccccc2)c2ccccc2NC1=O (stereo not given)
IC50 [1]: 27.3 µM
Activity (HEp-2): Not toxic

COc1ccc(CNC2N=C(c3ccccc3)c3ccccc3NC2=O)cc1 (stereo not given)
Activity (HEp-2): Not toxic

CN1C(=O)C(NC(=O)Nc2ccccc2F)N=C(c2ccccc2)c2ccccc21 (stereo not given)
IC50 [1]: > 50 µM
Activity (HEp-2): Not toxic

COc1cccc(C2=NC(NC(=O)c3ccccc3OC)C(=O)Nc3ccccc32)c1 (stereo not given)
IC50 [1]: > 50 µM
Activity (HEp-2): Not toxic

O=C(NC1N=C(c2ccc(C(F)(F)F)cc2)c2ccccc2NC1=O)c1ccco1 (stereo not given)
IC50 [1]: > 50 µM
Activity (HEp-2): Not toxic

O=C(Nc1ccccc1F)NC1N=C(c2ccccc2)c2ccccc2NC1=O (stereo not given)
Vdss (Rattus norvegicus [15]): 7.5 L/kg
bioavailability [2]: 76%
Vd [3]: 2.5 L/kg
IC50 [1]: 3.3 µM
Activity (HEp-2): Not toxic
IC50 [16]: 2.7 µM
IC50 [17]: 2.5 µM
IC50 [18]: 1.9 µM
IC50 [19]: 2.8 µM
IC50 [20]: 3 µM
IC50 [21]: 2.2 µM
IC50 [22]: 0.75 µM
Cmax [4]: 1530 ng/mL
Cmax [5]: 386 ng/mL
Tmax [6]: 4.8 min
Tmax [7]: 2.6 h
half-life [8]: 3.7 h
half-life [23]: 8.1 h

O=C(NC1N=C(c2ccccc2)c2ccc(Cl)cc2NC1=O)c1cccs1 (stereo not given)
IC50 [1]: 26.7 µM
Activity (HEp-2): Not toxic

O=C(NC1N=C(c2ccccc2)c2ccccc2NC1=O)c1ccccc1C1CCCCC1 (stereo not given)
IC50 [1]: > 50 µM
Activity (HEp-2): Not toxic

COc1cc([N+](=O)[O-])ccc1C(=O)NC1N=C(c2ccccc2)c2ccccc2N(C)C1=O (stereo not given)
IC50 [1]: > 50 µM
Activity (HEp-2): Not toxic

O=C(NC1N=C(c2ccccc2)c2ccccc2NC1=O)c1cccc([N+](=O)[O-])c1 (stereo not given)
IC50 [1]: 7.4 µM
Activity (HEp-2): Not toxic

COc1ccccc1C(=O)NC1N=C(c2ccc(F)cc2)c2ccccc2NC1=O (stereo not given)
IC50 [1]: 16.5 µM
Activity (HEp-2): Not toxic
